Results as given in ChEMBL document CHEMBL1128510, “Potent inhibitors of acyl-CoA:cholesterol acyltransferase. Structure-activity relationships of novel N-(4-oxochroman-8-yl)amides” (J Med Chem, 1995).

Assays:
[1] = Inhibition of rabbit small-intestinal Acyl coenzyme A:cholesterol acyltransferase 1; set-up: species or system Oryctolagus cuniculus
In short: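 Source: intestinal mucosa microsomes from cholesterol-fed Japanese white rabbits. Mucosa homogenized in 40 mM phosphate pH 7.4 with 30 mM EDTA, 50 mM KCl and 0.1 M sucrose; spun 10000g for 30 min, then 105000g for 1 h, at 4 °C.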

[2] = tested on: Rattus norvegicus; assay: Serum total cholesterol-lowering activity in the cholesterol-fed rats expressed as the ratio of the observed reduction to the difference between the control and normal levels 100 (10 mg/kg po); type: functional
In short: (§1)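 Male Wistar rats (8–9 weeks, 200 g, n = 6/group) on normal chow for 7 days, then a 2% cholesterol/1% cholic acid/12% coconut oil diet for 3 days. Compound in 0.5% methyl cellulose given orally once daily for 3 days at the listed dose; controls got vehicle. After a 16 h fast, aortic blood taken; serum cholesterol measured enzymatically. % change = (A−B)/(B−C)×100, with B = control and C = normal-diet rats.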

[3] = Ability to inhibit rabbit liver Acyl coenzyme A:cholesterol acyltransferase 1; set-up: species or system Oryctolagus cuniculus
In short: (§2)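 Liver microsomes from Japanese white rabbits, prepared in 0.154 M phosphate buffer pH 7.4 with 40 mM NaF. Assay mix: 36 μM BSA, 2 mM DTT, 0.5 mg/mL microsomes, sonicated liposomes (PC:PS:cholesterol 3:1:8, 8 mg/mL cholesterol). Compound added as 1% (v/v) DMSO solution, preincubated 3 min at 37 °C. Reaction started with 43 μM [14C]oleoyl-CoA, 10 min at 37 °C. Cholesteryl oleate radioactivity measured; IC50 determined.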

[4] = tested on: Rattus norvegicus; assay: Serum total cholesterol-lowering activity in the cholesterol-fed rat expressed as the ratio of the observed reduction to the difference between the control and normal levels 100 (0.1 mg/kg po); type: functional; in short: as §1
[5] = tested on: Rattus norvegicus; assay: Serum total cholesterol-lowering activity in the cholesterol-fed rat expressed as the ratio of the observed reduction to the difference between the control and normal levels 100 (0.3 mg/kg, po); type: functional; in short: as §1
[6] = species: Rattus norvegicus; assay: IC50 is the concentration that inhibits 50% of the enzyme activity was evaluated by measuring the ability to inhibit acetyl-LDL-induced cholesteryl ester accumulation in rat peritoneal macrophages.; type: functional
In short: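 Peritoneal macrophages from nonstimulated male Wistar rats (250–300 g), 3 × 10^6 per dish in 10% FBS-DMEM, adhered 2 h at 37 °C in 5% CO2. Washed in 3% BSA-DMEM, then incubated 16 h with 25 µg/mL acetylated human LDL, [14C]oleate-BSA and compound. Lipids extracted in hexane–2-propanol with [3H]cholesteryl oleate recovery standard. Cholesteryl oleate isolated by TLC and counted; IC50 determined for ester accumulation.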

[7] = tested on: Rattus norvegicus; assay: Serum total cholesterol-lowering activity in the cholesterol-fed rats expressed as the ratio of the observed reduction to the difference between the control and normal levels 100 (3 mg/kg po); type: functional; in short: as §1
[8] = Ability to inhibit rabbit liver Acyl coenzyme A:cholesterol acyltransferase 1.; set-up: species or system Oryctolagus cuniculus; in short: as §2
[9] = tested on: Rattus norvegicus; assay: Serum total cholesterol-lowering activity in the cholesterol-fed rats expressed as the ratio of the observed reduction to the difference between the control and normal levels 100. (0.3 mg/kg, po); type: functional; in short: as §1
[10] = tested on: Rattus norvegicus; assay: Serum total cholesterol-lowering activity in the cholesterol-fed rats expressed as the ratio of the observed reduction to the difference between the control and normal levels 100 (0.1 mg/kg po); type: functional; details: in the assay text read “1 mg/kg po” for “0.1 mg/kg po”; in short: as §1
[11] = tested on: Rattus norvegicus; assay: Serum total cholesterol-lowering activity in the cholesterol-fed rats expressed as the ratio of the observed reduction to the difference between the control and normal levels 100 (0.3 mg/kg po); type: functional; in short: as §1
[12] = tested on: Rattus norvegicus; assay: Serum total cholesterol-lowering activity in the cholesterol-fed rat expressed as the ratio of the observed reduction to the difference between the control and normal levels 100 (3 mg/kg po); type: functional; in short: as §1

## CCCCCCCCCCCCC(C)(C)C(=O)Nc1c(OC)ccc2c1OCCC2=O
[1]
  IC50: 7.5 nM

## Cc1cc(C)c2c(c1NC(=O)C(C)(C)CCCCCOc1ccc(Cl)cc1)OCCC2=O
[1]
  IC50: 400 nM

## Cc1ccc2c(c1NC(=O)C(C)(C)CCCCCOc1ccc(Cl)cc1)OCCC2=O
[1]
  IC50: 470 nM
[2]
  Change: -53%

## CCCCCCCCCCOc1ccc2c(c1NC(=O)C(C)(C)CCCCCCOc1ccc(Cl)cc1)OCCC2=O
[1]
  IC50: 140 nM

## CCCCCCCCCCC(C)(C)C(=O)Nc1c(Cl)ccc2c1OCCC2=O
[1]
  IC50: 150 nM

## COc1ccc2c(c1NC(=O)C(C)(C)CCCCCCOCC(C)C)OCCC2=O
[1]
  IC50: 26 nM

## Cc1ccc2c(c1NC(=O)c1ccccc1)OCCC2=O
[1]
  IC50: > 1000 nM

## CCCCCCCCCCC1(C(=O)Nc2c(C)ccc3c2OCCC3=O)CCCC1
[1]
  IC50: 170 nM

## COc1ccc2c(c1NC(=O)C(C)(C)CCCc1ccc(CC(C)C)cc1)OCCC2=O
[1]
  IC50: 17 nM

## CCCCCCCCCCC(C)(C)C(=O)Nc1c(OC)ccc2c(=O)ccoc12
[1]
  IC50: 77 nM

## CCCCCCCCCCC(C)(C)C(=O)Nc1c(OC)ccc2c1OCCC2=O
[3]
  IC50: 16 nM
[1]
  IC50: 13 nM
[4]
  Change: -61%
[5]
  Change: -66%
[6]
  IC50: 160 nM

## COc1ccc2c(c1NC(=O)C(C)(C)CCCCCCc1ccccc1)OCCC2=O
[1]
  IC50: 44 nM

## Cc1ccc2c(=O)ccoc2c1NC(=O)C(C)(C)CCCCCOc1ccc(Cl)cc1
[1]
  IC50: > 500 nM

## CCCCCCCCCCC(C)(C)C(=O)Nc1c(OC)ccc2c1OCCC2
[1]
  IC50: 180 nM

## CCCCCCCCCCOc1cc(C)c(C(=O)Nc2c(OC)ccc3c2OCCC3=O)c(C)c1
[1]
  IC50: > 200 nM

## CCCCCCCCCCC(C)(C)C(=O)Nc1c(OC)ccc2c(=O)cc(CC)oc12
[1]
  IC50: 780 nM

## CCCCCCOc1ccc(CCCC(C)(C)C(=O)Nc2c(OC)ccc3c2OCCC3=O)cc1
[1]
  IC50: 16 nM
[7]
  Change: -65%

## CCCCCCCCCCC(C)(C)C(=O)Nc1c(C)ccc2c1OCCC2=O
[1]
  IC50: 210 nM

## COc1ccc2c(c1NC(=O)c1ccc(OCCCCCCOc3ccc(Cl)cc3)cc1)OCCC2=O
[8]
  IC50: 59 nM
[1]
  IC50: 26 nM
[7]
  Change: -79%
[9]
  Change: -56%
[6]
  IC50: 220 nM

## COc1ccc(C(=O)Nc2c(C)ccc3c2OCCC3=O)cc1
[1]
  IC50: > 1000 nM

## CC(C)(C)C(=O)Nc1c(OCCCCCCc2ccccc2)ccc2c1OCCC2=O
[1]
  IC50: 24 nM

## COc1ccc2c(c1NC(=O)c1ccc(OCCCCCCOCC(C)C)cc1)OCCC2=O
[1]
  IC50: 40 nM

## Cc1ccc2c(c1NC(=O)C(C)(C)Cc1ccccc1)OCCC2=O
[1]
  IC50: > 1000 nM

## CCCCCCCCCCC(C)(C)C(=O)Nc1c2c(cc([N+](=O)[O-])c1OC)C(=O)CCO2
[1]
  IC50: 34 nM

## CCCOCCCCCCC(C)(C)C(=O)Nc1c(OC)ccc2c1OCCC2=O
[1]
  IC50: 30 nM

## COc1ccc2c(c1NC(=O)C(C)(C)CCCCCCOc1ccc(Cl)cc1)C(=O)CCO2
[1]
  IC50: 180 nM

## CCCCCCCCCCOc1ccc2c(c1NC(=O)C(C)(C)CCCCCCCCCC)OCCC2=O
[1]
  IC50: 850 nM

## CCCCCCCCCCOc1ccc(C(=O)Nc2c(OC)ccc3c2OCCC3=O)cc1
[1]
  IC50: 12 nM

## CCCCCCCCCCC(C)(C)C(=O)Nc1c2c(cc(N(C)C)c1OC)C(=O)CCO2
[1]
  IC50: > 200 nM

## CCCCCCCCCCOc1ccc(C(=O)Nc2c(OCCCCCCCCCC)ccc3c2OCCC3=O)cc1
[1]
  IC50: > 100 nM

## CCCc1ccc(CCCC(C)(C)C(=O)Nc2c(OC)ccc3c2OCCC3=O)cc1
[1]
  IC50: 27 nM
[10]
  Change: -54%

## COc1ccc2c(c1NC(=O)C(C)(C)CCCCCCOc1ccc(Cl)cc1)OCCC2=O
[1]
  IC50: 64 nM
[11]
  Change: -53%
[9]
  Change: -53%

## COc1ccc(OCCCCOc2ccc3c(c2NC(=O)C(C)(C)C)OCCC3=O)cc1
[1]
  IC50: 43 nM

## CCCCCCCCCCC(C)(C)C(=O)Nc1c(OC)c(NC)cc2c1OCCC2=O
[1]
  IC50: 49 nM

## CCCCCCCCCCC1(C(=O)Nc2c(C)ccc3c2NCCC3=O)CCCC1
[1]
  IC50: 430 nM

## Cc1ccc2c(c1NC(=O)C(C)(C)CCCCOc1ccc(Cl)cc1)OCCC2=O
[1]
  IC50: 510 nM

## CCCCCCCCC(C)(C)C(=O)Nc1c(OC)ccc2c1OCCC2=O
[1]
  IC50: 31 nM

## CCCCCCCCCCC(C)(C)C(=O)Nc1c(OCCC)ccc2c1OCCC2=O
[1]
  IC50: 14 nM

## CCCCCCCCCCOc1ccc2c(c1NC(C)=O)OCCC2=O
[1]
  IC50: 300 nM

## CCCCCCCCCCOc1ccc2c(c1NC(=O)C(C)(C)C)OCCC2=O
[3]
  IC50: 22 nM
[1]
  IC50: 14 nM
[5]
  Change: -45%
[6]
  IC50: 130 nM

## CCCCCCCCCCOc1ccc2c(=O)ccoc2c1NC(=O)C(C)(C)C
[1]
  IC50: 130 nM

## CCCCCCCCCCOc1ccc2c(c1NC(=O)c1ccc(OCCCCCCOc3ccc(Cl)cc3)cc1)OCCC2=O
[1]
  IC50: 540 nM

## CCCCCCCCCCC(C)(C)C(=O)Nc1c(OC)cc(OC)cc1OC [CL-976]
[3]
  IC50: 149 nM
[1]
  IC50: 140 nM
[12]
  Change: -50%
[6]
  IC50: 3800 nM
